# PLK1 inh = PLK1 (human) kinase inhibition | AID 619 | recombinant PLK1 kinase, TR-FRET peptide phosphorylation | 97,000 compounds, 0.53% hits | inhibition, % at 10 µM;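 active = inhibition of 50% or more in the single-concentration screen; inactive = inhibition below 50%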;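 also: 0% = DMSO max control and 100% = H-89 dihydrochloride min control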
# Target sequence (P53350 whole entry, looked up): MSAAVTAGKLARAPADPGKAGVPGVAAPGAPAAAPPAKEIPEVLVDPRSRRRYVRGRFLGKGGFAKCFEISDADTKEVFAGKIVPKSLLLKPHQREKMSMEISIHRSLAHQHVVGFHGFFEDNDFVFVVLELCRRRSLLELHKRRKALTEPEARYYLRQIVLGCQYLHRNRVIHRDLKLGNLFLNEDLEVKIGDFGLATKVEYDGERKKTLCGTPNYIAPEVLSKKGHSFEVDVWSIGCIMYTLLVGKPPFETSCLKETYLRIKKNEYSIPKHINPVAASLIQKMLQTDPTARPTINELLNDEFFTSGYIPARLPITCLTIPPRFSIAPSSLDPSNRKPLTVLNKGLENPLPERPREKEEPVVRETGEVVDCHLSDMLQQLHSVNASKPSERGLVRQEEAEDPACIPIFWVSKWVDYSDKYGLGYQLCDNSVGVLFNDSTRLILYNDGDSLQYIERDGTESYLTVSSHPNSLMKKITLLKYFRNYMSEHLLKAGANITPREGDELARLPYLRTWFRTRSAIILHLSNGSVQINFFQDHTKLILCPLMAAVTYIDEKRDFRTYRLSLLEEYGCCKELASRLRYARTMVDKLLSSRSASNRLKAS
# PTK2B oligo ant = Pyk2 (human) oligomerization antagonism; z-score (the deposit names both 25 µM and 10 µM); 99,000 compounds, 0.83% hits; AID 1347419; Q14289; Q293 cells, Pyk2 FERM NanoBiT luminescence; hits give low values;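 active = Z-score of -3 or lower, scaled per plate to the spread of control and sample wells; inactive = z-score above -3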;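 also: negative z-score means lost luminescence so less FERM oligomerization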
# PLK1 PBD inh = Plk1 (human) PBD binding inhibition | 97,000 compounds, 0.13% hits | inhibition, %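 (tested at about 20 µM)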 | Plk1 PBD phosphopeptide binding, fluorescence polarization | P53350; in the data active = inhibition above about 34%, passing the limit was not always enough
# Rev-RRE block = disrupts HIV-1 Rev binding to RRE RNA. P05866. Rev peptide-RRE RNA binding, FRET. inhibition, % at 8 µM. 97,000 compounds, 0.79% hits. AID 704;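 active = inhibition above the screen-wide mean plus 3 SD, cut at about 35% in these data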;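 also: 0% = median DMSO wells and 100% = median Neomycin B control wells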
#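 assay system = Cy5-tagged RRE RNA duplex with fluorescein-tagged Rev peptide | incubation = 5 + 15 min at 25 °C | also added = labelled Rev peptide | measure = % inhibition of FRET ratio versus controls | benchmarks = DMSO wells as 0% and neomycin B wells as 100% inhibition | measured by = FRET fluorescence readout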
# Cav3 T inh = blocks human Cav3.2 T-type calcium channel; Cav3.2-expressing cells, Fluo-4 calcium fluorescence FDSS; hits give low values; 100,000 compounds, 4% hits; B-score at 10 µM;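 active = single-dose well whose peak fluorescence ratio is a statistical outlier from its plate by either plate-standardised score or position-corrected B-score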
# FAK inh = inhibitors of human focal adhesion kinase; inhibition, %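 (tested at 7 µM)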; Q05397; AID 727; biochemical FAK kinase activity assay; 97,000 compounds, 0.84% hits; in the data active = inhibition above about 19%;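 also: 0% = DMSO and 100% = reference compound high control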
# The depositor's hits bear a star; nt = no result given; [ ] = remark or other dose. The list is not random: actives were taken first. Their share in the collection is about 5.8%.
SMILES,PLK1 inh,PTK2B oligo ant,PLK1 PBD inh,Rev-RRE block,Cav3 T inh,FAK inh
O=C(CSc1nnc(-c2cc3ccccc3cc2O)n1Cc1ccco1)N1CCc2ccccc2C1,-2,-0.43,-10,10,-5.1*,4
CC(C)N(C(=O)CSc1nc2ccccc2n1Cc1ccc(F)cc1)C(C)C,-1,-1.6,-6,10,-6.3*,-1
COc1cccc2c(=O)n(CC(=O)Nc3cccc(F)c3)ccc12,-9,nt,-10,4,0.87,-4
Cc1nn(C(=O)c2cccc([N+](=O)[O-])c2)c(C)c1Sc1ccccc1,-4,-0.29,7,3,-0.93,-6
O=C(NCC1OCCc2ccccc21)c1ccc(NC(=O)c2cccc(Br)c2)cc1 (stereo unspecified),nt,0.01,nt,nt,nt,nt
Cc1ccc(C)c(S(=O)(=O)NC(CCC(N)=O)C(=O)O)c1 (stereo unspecified),1,0.18,24,5,0.48,-6
CC1=NC(C(F)(F)F)(C(F)(F)F)C(C#N)=C(C)N1,0,0.49,9,8,0.15,1
COC(=O)C1N2C(=O)[C@@H](NC(=O)COc3ccccc3)[C@H]2SC1(C)C (stereo partly specified),nt,nt,nt,nt,0.36,nt
COc1ccc(C(c2nnnn2C2CCCC2)N2CCN(c3ccccc3)CC2)cc1 (stereo unspecified),-18,-2,10,-1,-5.2*,-1
CC(=O)Nc1ccc(C(=O)OCC(=O)Nc2ccccc2Sc2ccccc2)cc1,nt,-3.1*,nt,nt,nt,nt
O=C(COc1ccc(/C=N/NS(=O)(=O)c2ccccc2)cc1)Nc1ccc(F)cc1,-10,1.7,13,1,-6*,3
CCOc1ccc(N(CC(=O)NCc2cccc(OC)c2)S(=O)(=O)c2c(C)noc2C)cc1,-6,-0.21,5,13,-4.6,3
Cc1cc(/C=C2\SC(=S)NC2=O)c(C)n1C,-17,-0.12,-15,54*,-0.29,-1
CN(Cc1ccccc1)C(=O)CCS(=O)(=O)c1ccc2c(c1)n(C)c(=O)c(=O)n2C,nt,nt,nt,nt,-4.9*,nt
CCn1cc(C(=O)OCC(=O)Nc2ccc(S(=O)(=O)N3CCCC3)cc2)c(=O)c2ccc(C)nc21,-13,-0.61,4,1,0.26,8
O=C1C=C(c2cc3ccccc3s2)CCC1,nt,nt,nt,nt,-0.84,nt
Cc1ccc(Nc2nc(N)nc(CN3CCN(c4ccccc4F)CC3)n2)cc1,4,-0.87,-13,14,-5.3*,5
N#C/C(=C/c1ccc(N2CCCCC2)o1)C(=O)Nc1ccc(Cl)cc1,-15,0.99,-161,139*[fluorescence artefact?],-0.98,1
CCOc1ccccc1C1C(C(=O)OC)=C(N)OC2=C1C(=O)CCC2 (stereo unspecified),nt,1.6,nt,nt,-1.7,nt
CCOC(=O)C1=C(C)N=C2SCCC(=O)N2[C@@H]1/C=C/c1ccccc1,-1,-1.2,16,1,-4.8*,-6
O=C(CSc1nnc(Cc2cccs2)n1-c1ccccc1)Nc1ccc2c(c1)OCCO2,-3,-0.56,-8,3,-4.8*,1
O=C(Nc1c(Cl)cc(Cl)cc1C(=O)NCc1cccnc1)c1ccc(Cl)cc1Cl,-8,0.29,57*,1,0.83,-2
CCCOc1ccc(C(=O)NNC(=S)NC(C)=O)cc1,-11,-0.17,-18,-5,1.2,0
COc1ccc(N(CC(=O)N2CCc3ccccc3C2)S(=O)(=O)c2c(C)nn(C)c2C)cc1,-6,nt,0,0,0.062,3
CCCN(C#N)c1nc(NCC)nc(NC(C)C)n1,-6,0.1,-15,-1,-0.23,-3
SMILES,PLK1 inh,PTK2B oligo ant,PLK1 PBD inh,Rev-RRE block,Cav3 T inh,FAK inh
C=CCn1c(SCc2c(C(=O)OC)sc(N)c2C(=O)OC)nnc1-c1ccc(Br)cc1,-10,-0.85,21,8,-4.6*,4
CCCCCCCCNC(C)C(O)c1ccc(SC(C)C)cc1 (stereo unspecified),nt,nt,nt,nt,-4.5*,nt
OC(COc1ccc(OCc2ccccc2)cc1)CN1CCCCC1 (stereo unspecified),-11,-0.12,-14,-6,0.2,-1
CCOc1ccc2c(c1)C(c1ccccc1)=NNC(c1ccccc1)=N2,-9,-0.71,2,0,0.51,3
CCCCSc1nc(N)c(C#N)c(-c2cccs2)c1C#N,-9,-3.8*,-24,13,0.65,8
C/C(CCc1ccc2c(c1)OCO2)=N\N=C(/N)SC1CC(=O)N(c2ccc(Cl)cc2)C1=O (stereo unspecified),2,0.83,-8,4,-4.1*,-13
CC(C)(C)CC(C)(C)NCC(O)COc1c(F)cc(Br)cc1F (stereo unspecified),-1,1.2,-1,20,-5.7*,-1
O=S(=O)(NC1CC1)c1ccc(S(=O)(=O)N2CCCC3(CCCCC3)C2)cc1,-6,1.4,12,10,-0.75,-1
CCc1ccc(NC(=O)CN(c2cccc(C)c2)S(C)(=O)=O)cc1,-2,-2.1,23,7,-1.9,0
CCC1S/C(=C(\C#N)C(=O)NCc2ccco2)N(c2ccc(Br)cc2)C1=O (stereo unspecified),-4,-0.03,-27,11,-5.4*,3
COc1ccc(C2C(C#N)=C(C)NC3=C2C(=O)c2ccccc23)cc1 (stereo unspecified),-3,0.41,-11,5,-1.1,2
COc1ccc(CN2CCc3ccccc3C2)c(OC)c1OC,-7,2.4,-8,5,1.1,-2
CCOC(=O)C1=C(C)NC(SCC(=O)Nc2nc(C)cs2)=C(C#N)C1c1cccs1 (stereo unspecified),-1,nt,1,8,-6.9*,0
COc1ccc(Cl)cc1NC(=O)CN(c1ccccc1)S(=O)(=O)N(C)C,-1,-3,-12,13,-10*,6
Cc1ccsc1C1C2=C(CCCC2=O)Nc2ncnn21 (stereo unspecified),61*,-0.65,-10,8,0.38,2
O=C(CN1CCN(c2ncccn2)CC1)NCCC1=CCCCC1,-12,-0.43,2,1,0.28,-1
CC(=O)c1c(O)c(C)c(-c2ccccc2)n(-c2ccccc2)c1=O,-4,0.22,-8,-1,-3.6*,1
CCCSc1nc2sc3c(c2c(=O)[nH]1)CCN(Cc1ccccc1)C3,-23,0.76,-76,92*[fluorescence artefact?],-5.9*,5
CN(C)S(=O)(=O)c1ccc(NC(=O)c2c(F)cccc2Cl)cc1,-4,0.7,-16,11,0.32,-2
CCOC(=O)C1=C(C)NC(SCC(=O)O)=NC1c1ccccc1 (stereo unspecified),nt,nt,nt,nt,0.98,nt
Cc1ccc(Cn2c(C3CCCN3c3nc(-c4cc(Cl)c(N)c(Cl)c4)cs3)nc3cc(Cl)c(Cl)cc32)cc1 (stereo unspecified),nt,nt,nt,nt,0.95,nt
